Experimental data: ChEMBL document CHEMBL3351861, “New synthetic sulfone derivatives inhibit growth, adhesion and the leucine arylamidase APE2 gene expression of Candida albicans in vitro” (2015)
Values after ≈ are worked out from the molar mass of the structure shown.

How the values were obtained:
Candida albicans [1] = test: Antifungal activity against Candida albicans 90028 assessed as growth inhibition at 4 ug/ml by CLSI M27-A3 method; format: functional; conditions: read-out: GI
Outline: (§1)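 CLSI M27-A3 broth microdilution in RPMI, read after 48 h. Strains pre-grown 18 h in YEPD at 30°C. Final inoculum 0.5×10^2–2.5×10^3 cells/ml. Two-fold dilutions in RPMI came from a 1600 µg/ml stock in water with 9% DMSO; final DMSO was 0.09%. OD405 read, % inhibition = 100 − (CTW−SCW)/(GCW−SCW). Triplicate on three occasions, mean±SD.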

Candida albicans [2] = test: Antifungal activity against Candida albicans CAI4 expressing delta-cph1 gene assessed as growth inhibition at 8 ug/ml by CLSI M27-A3 method; format: functional; conditions: read-out: GI; outline: as §1
Candida albicans [3] = test: Antifungal activity against Candida albicans CAI4 expressing delta-cph1/delta-efg1 gene assessed as growth inhibition at 8 ug/ml by CLSI M27-A3 method; format: functional; conditions: read-out: GI; outline: as §1
Candida albicans [4] = test: Antifungal activity against Candida albicans CAI4 expressing delta-cph1/delta-efg1 (EFG1) gene assessed as growth inhibition at by CLSI M27-A3 method; format: functional
Candida albicans [5] = test: Inhibition of cell adhesion of compound pre-treated Candida albicans 90028 to human Caco2 cells assessed as cell adhesion level at 8 ug/ml pre-incubated for 18 hrs by colony counting method (reference value: 1.58 +/- 0.67%); format: functional, Caco-2; design: scale not given: the % may be the effect or the level left
Candida albicans [6] = test: Antifungal activity against Candida albicans CAI4 expressing delta-cph1 gene assessed as growth inhibition at 1 ug/ml by CLSI M27-A3 method; format: functional; conditions: read-out: GI; outline: as §1
Candida albicans [7] = test: Inhibition of cell adhesion of compound pre-treated Candida albicans CAI4 expressing delta-cph1/delta-efg1 (EFG1) gene to human Caco2 cells assessed as cell adhesion level at 8 ug/ml pre-incubated for 18 hrs by colony counting method (reference value: 1.24 +/- 1.06%); format: functional, Caco-2; design: scale not given: the % may be the effect or the level left
Candida albicans [8] = test: Antifungal activity against Candida albicans CAI4 expressing delta-cph1 gene assessed as growth inhibition at 2 ug/ml by CLSI M27-A3 method; format: functional; conditions: read-out: GI; outline: as §1
Candida albicans [9] = test: Antifungal activity against Candida albicans 90028 assessed as growth inhibition at 1 ug/ml by CLSI M27-A3 method; format: functional; conditions: read-out: GI; outline: as §1
Candida albicans [10] = test: Antifungal activity against Candida albicans CAI4 expressing delta-cph1 (CPH1) gene assessed as growth inhibition at 0.5 ug/ml by CLSI M27-A3 method; format: functional; conditions: read-out: GI; outline: as §1
Candida albicans [11] = test: Antifungal activity against Candida albicans CAI4 expressing delta-cph1 gene assessed as growth inhibition at 4 ug/ml by CLSI M27-A3 method; format: functional; conditions: read-out: GI; outline: as §1
Candida albicans [12] = test: Antifungal activity against Candida albicans CAI4 expressing delta-cph1 (CPH1) gene assessed as growth inhibition at by CLSI M27-A3 method; format: functional
Candida albicans [13] = test: Antifungal activity against Candida albicans CAI4 expressing delta-efg1 (EFG1) gene assessed as growth inhibition at 0.5 ug/ml by CLSI M27-A3 method; format: functional; conditions: read-out: GI; outline: as §1
Candida albicans [14] = test: Antifungal activity against Candida albicans 90028 assessed as growth inhibition at by CLSI M27-A3 method; format: functional
Candida albicans [15] = test: Inhibition of cell adhesion of compound pre-treated Candida albicans CAI4 expressing delta-cph1 gene to human Caco2 cells assessed as cell adhesion level at 8 ug/ml pre-incubated for 18 hrs by colony counting method (reference value: 1.6 +/- 0.65%); format: functional, Caco-2; design: scale not given: the % may be the effect or the level left
Candida albicans [16] = test: Antifungal activity against Candida albicans CAI4 expressing delta-efg1 gene assessed as growth inhibition at 16 ug/ml by CLSI M27-A3 method; format: functional; conditions: read-out: GI
Outline: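 CLSI M27-A3 broth microdilution in RPMI. Final inoculum 0.5×10^2 to 2.5×10^3 cells/ml. Seven two-fold concentrations from 0.25 to 16 µg/ml, with DMSO held at 0.09% (v/v) in all wells. Compound-free growth controls and sterility controls are run for each strain. […] Triplicate on three occasions.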

Candida albicans [17] = test: Antifungal activity against Candida albicans CAI4 expressing delta-cph1/delta-efg1 (EFG1) gene assessed as growth inhibition at 1 ug/ml by CLSI M27-A3 method; format: functional; conditions: read-out: GI; outline: as §1
Candida albicans [18] = test: Inhibition of cell adhesion of compound pre-treated Candida albicans CAI4 expressing delta-cph1 (CPH1) gene to human Caco2 cells assessed as cell adhesion level at 16 ug/ml pre-incubated for 18 hrs by colony counting method (reference value: 5.37 +/- 12.4%); format: functional, Caco-2; design: scale not given: the % may be the effect or the level left
Candida albicans [19] = test: Antifungal activity against Candida albicans CAI4 expressing delta-cph1/delta-efg1 (EFG1) gene assessed as growth inhibition at 0.25 ug/ml by CLSI M27-A3 method; format: functional; conditions: read-out: GI; outline: as §1
Candida albicans [20] = test: Inhibition of cell adhesion of compound pre-treated Candida albicans CAI4 expressing delta-efg1 gene to human Caco2 cells assessed as cell adhesion level at 16 ug/ml pre-incubated for 18 hrs by colony counting method (reference value: 2.1 +/- 3.52%); format: functional, Caco-2; design: scale not given: the % may be the effect or the level left
Candida albicans [21] = test: Antifungal activity against Candida albicans CAI4 expressing delta-cph1/delta-efg1 gene assessed as growth inhibition at 2 ug/ml by CLSI M27-A3 method; format: functional; conditions: read-out: GI; outline: as §1
Candida albicans [22] = test: Inhibition of cell adhesion of compound pre-treated Candida albicans CAI4 expressing delta-cph1 gene to human Caco2 cells assessed as cell adhesion level at 4 ug/ml pre-incubated for 18 hrs by colony counting method (reference value: 1.6 +/- 0.65%); format: functional, Caco-2; design: scale not given: the % may be the effect or the level left
Candida albicans [23] = test: Antifungal activity against Candida albicans CAI4 expressing delta-cph1/delta-efg1 (EFG1) gene assessed as growth inhibition at 8 ug/ml by CLSI M27-A3 method; format: functional; conditions: read-out: GI; outline: as §1
Candida albicans [24] = test: Antifungal activity against Candida albicans CAI4 expressing delta-cph1 gene assessed as growth inhibition at 16 ug/ml by CLSI M27-A3 method; format: functional; conditions: read-out: GI; outline: as §1
Candida albicans [25] = test: Antifungal activity against Candida albicans CAI4 expressing delta-cph1 gene assessed as growth inhibition at by CLSI M27-A3 method; format: functional
Candida albicans [26] = test: Inhibition of cell adhesion of compound pre-treated Candida albicans CAI4 expressing delta-cph1 gene to human Caco2 cells assessed as cell adhesion level at 2 ug/ml pre-incubated for 18 hrs by colony counting method (reference value: 1.6 +/- 0.65%); format: functional, Caco-2; design: scale not given: the % may be the effect or the level left
Candida albicans [27] = test: Inhibition of cell adhesion of compound pre-treated Candida albicans CAI4 expressing delta-cph1/delta-efg1 (EFG1) gene to human Caco2 cells assessed as cell adhesion level at 16 ug/ml pre-incubated for 18 hrs by colony counting method (reference value: 1.24 +/- 1.06%); format: functional, Caco-2; design: scale not given: the % may be the effect or the level left
Candida albicans [28] = test: Antifungal activity against Candida albicans CAI4 expressing delta-cph1 (CPH1) gene assessed as growth inhibition at 8 ug/ml by CLSI M27-A3 method; format: functional; conditions: read-out: GI; outline: as §1
Candida albicans [29] = test: Antifungal activity against Candida albicans CAI4 expressing delta-efg1 gene assessed as growth inhibition at 0.25 ug/ml by CLSI M27-A3 method; format: functional; conditions: read-out: GI; outline: as §1
Candida albicans [30] = test: Inhibition of cell adhesion of compound pre-treated Candida albicans CAI4 expressing delta-efg1 gene to human Caco2 cells assessed as cell adhesion level at 4 ug/ml pre-incubated for 18 hrs by colony counting method (reference value: 2.1 +/- 3.52%); format: functional, Caco-2; design: scale not given: the % may be the effect or the level left
Candida albicans [31] = test: Antifungal activity against Candida albicans CAI4 expressing delta-cph1/delta-efg1 gene assessed as growth inhibition at 4 ug/ml by CLSI M27-A3 method; format: functional; conditions: read-out: GI; outline: as §1

Q: O=[N+]([O-])c1cc(S(=O)(=O)C(Cl)Cl)ccc1Cl was tested. Which inhibition of growth at 4 µg/mL (Candida albicans [1]) did it give?
A: 99.2%

Q: What about the inhibition of growth at 8 µg/mL (Candida albicans [2]) of the same compound?
A: 99.2%

Q: What about the inhibition of growth at 8 µg/mL (Candida albicans [3]) of the same compound?
A: 99.4%

Q: What about the MIC90 (Candida albicans [4]) of the same compound?
A: 16 µg/mL (≈ 52.5 µM)

Q: And the Activity (Candida albicans [5])?
A: 2.05%

Q: What about the inhibition of growth at 1 µg/mL (Candida albicans [6]) of the same compound?
A: 99.3%

Q: What about the Activity (Candida albicans [7]) of the same compound?
A: 2.24%

Q: What about the inhibition of growth at 2 µg/mL (Candida albicans [8]) of the same compound?
A: 99%

Q: What about the inhibition of growth at 1 µg/mL (Candida albicans [9]) of the same compound?
A: 99.2%

Q: And the inhibition of growth at 0.5 µg/mL (Candida albicans [10])?
A: 96.7%

Q: What about the inhibition of growth at 4 µg/mL (Candida albicans [11]) of the same compound?
A: 99.1%

Q: What about the MIC90 (Candida albicans [12]) of the same compound?
A: 16 µg/mL (≈ 52.5 µM)

Q: And the inhibition of growth at 0.5 µg/mL (Candida albicans [13])?
A: 95.4%

Q: And the MIC90 (Candida albicans [14])?
A: 16 µg/mL (≈ 52.5 µM)

Q: And the Activity (Candida albicans [15])?
A: 0.8%

Q: What about the inhibition of growth at 16 µg/mL (Candida albicans [16]) of the same compound?
A: 99.5%

Q: What about the inhibition of growth at 1 µg/mL (Candida albicans [17]) of the same compound?
A: 99%

Q: And the Activity (Candida albicans [18])?
A: 2.28%

Q: What about the inhibition of growth at 0.25 µg/mL (Candida albicans [19]) of the same compound?
A: 98.8%

Q: And the Activity (Candida albicans [20])?
A: 1.06%

Q: What about the inhibition of growth at 2 µg/mL (Candida albicans [21]) of the same compound?
A: 99.1%

Q: And the Activity (Candida albicans [22])?
A: 0.99%

Q: And the inhibition of growth at 8 µg/mL (Candida albicans [23])?
A: 99.3%

Q: And the inhibition of growth at 16 µg/mL (Candida albicans [24])?
A: 99.6%

Q: And the MIC90 (Candida albicans [25])?
A: 16 µg/mL (≈ 52.5 µM)

Q: What about the Activity (Candida albicans [26]) of the same compound?
A: 0.8%

Q: What about the Activity (Candida albicans [27]) of the same compound?
A: 1.68%

Q: What about the inhibition of growth at 8 µg/mL (Candida albicans [28]) of the same compound?
A: 99.4%

Q: What about the inhibition of growth at 0.25 µg/mL (Candida albicans [29]) of the same compound?
A: 99.1%

Q: And the Activity (Candida albicans [30])?
A: 0.97%

Q: What about the inhibition of growth at 4 µg/mL (Candida albicans [31]) of the same compound?
A: 99.2%
